Among the data in ChEMBL document CHEMBL1123470, “N-substituent modulation of opiate agonist/antagonist activity in resolved 3-methyl-3-(m-hydroxyphenyl)piperidines” (J Med Chem, 1986) are Kd, ED50 and AD50 values, retold here.

Assay [1] concerns the target T1, Delta-type opioid receptor (Rattus norvegicus, UniProt P33533). The assay can be described thus: Affinity against the Opioid receptor delta 1.
Assay [2] relates to Mus musculus. The assay can be described thus: Compound was tested for narcotic antagonist potency using tail flick test in mouse after sc administration of compound; no significant antagonist activity up to dose of 240-300 umol/kg. Format: functional, organism-based.
The target of assay [3] is T2, Mu-type opioid receptor (Rattus norvegicus, UniProt P33535). The assay can be described thus: (§1) Opioid receptor mu 1 affinity against the receptor site model site 1 (mu1) by using the curve-fitting program LIGAND. In short, it runs like this:
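Rat whole-brain homogenate, preincubated 37 °C 1 h, resuspended in Tris pH 7.7 (with 100 mM NaCl when appropriate) at 6.7 mg tissue/mL. […] Triplicate tubes, 25 °C 45 min, then filtration. Self- and cross-competition data were fitted together by multisite LIGAND analysis for site affinities. Values are averages of at least two experiments.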

For assay [4], the target named is Kappa-type opioid receptor (Rattus norvegicus, UniProt P34975). The experiment in a line: Opioid receptor affinity against Opioid receptor kappa 1 by using the curve-fitting program LIGAND.
The subject of assay [5] is Mus musculus. The experiment in a line: Compound was tested for narcotic antagonist potency using tail flick test in mouse after sc administration of compound. The assay is classed as functional. (Hot-plate and tail-flick tests time the reaction to a heat stimulus.)
In assay [6] the target is T1, Delta-type opioid receptor. The experiment in a line: Opioid receptor affinity against the Opioid receptor delta 1 by using the curve-fitting program LIGAND.
The target of assay [7] is Opioid receptor (Rattus norvegicus, UniProt P33533+P34975+P33535). The experiment in a line: Opioid receptor affinity against the receptor site model site 5 by using the curve-fitting program LIGAND. Format: protein assay.
Assay [8] deals with T2, Mu-type opioid receptor. The assay can be described thus: Mu2 opioid receptor affinity against the receptor site model site 2 (mu2) by using the curve-fitting program LIGAND.
In assay [9] the test system is Mus musculus. The experiment in a line: Compound was tested for analgesic potency using writhing test in mouse after sc administration of compound. Format: functional.
Assay [10] concerns Mus musculus. The experiment in a line: Compound was tested for narcotic antagonist potency using tail flick test in mouse after sc administration of compound; No significant antagonist activity up to dose of 240-300 umol/kg. The assay is classed as functional, organism-based.
The target in assay [11] is T2, Mu-type opioid receptor. The description is as §1. The source holds these as a separate data set.
Assay [12] has as its system Mus musculus. The experiment in a line: Analgesic antagonistic activity in mice using morphine(56.07 umol/kg) induced Straub-tail test after sc administration. The assay is classed as functional. An outline of the steps:
(§2)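 Mice got the test substance, N-allylnormorphine reference, or diluent sc, then immediately 56.07 µmol/kg morphine sulfate sc. The number of mice showing a Straub-tail reaction (tail raised above 45°) was recorded 15–25 min after treatment.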

The test system of assay [13] is Mus musculus. The assay can be described thus: Compound was tested for analgesic activity in mouse using mouse writhing test after sc administration of compound. Format: functional. For orientation: An intraperitoneal irritant provokes the stretching counted in writhing tests.
Assay [14] deals with Mus musculus. The assay can be described thus: Compound was tested for analgesic activity in mouse using mouse writhing test following subcutaneous administration. Format: functional.
The test system of assay [15] is Mus musculus. The experiment in a line: Analgesic antagonistic activity in mice using morphine(56.07 umol/kg) induced Straub-tail test after sc administration; No antagonist activity up to 846 umol/ kg. The assay is classed as functional, organism-based. An outline of the steps: as §2
The subject of assay [16] is Mus musculus. The experiment in a line: Compound was tested for narcotic antagonist potency using tail flick test in mouse following subcutaneous administration. The assay is classed as functional. The note with it: sc.
Where [17] appears, read: Mus musculus, sc, read-out: ED50.

SMILES strings stand for the structures. Counter-ions that a name gives are not always drawn. The source made the active and inactive calls. The rule behind the calls is not given here.

T1 sequence (P33533 whole entry): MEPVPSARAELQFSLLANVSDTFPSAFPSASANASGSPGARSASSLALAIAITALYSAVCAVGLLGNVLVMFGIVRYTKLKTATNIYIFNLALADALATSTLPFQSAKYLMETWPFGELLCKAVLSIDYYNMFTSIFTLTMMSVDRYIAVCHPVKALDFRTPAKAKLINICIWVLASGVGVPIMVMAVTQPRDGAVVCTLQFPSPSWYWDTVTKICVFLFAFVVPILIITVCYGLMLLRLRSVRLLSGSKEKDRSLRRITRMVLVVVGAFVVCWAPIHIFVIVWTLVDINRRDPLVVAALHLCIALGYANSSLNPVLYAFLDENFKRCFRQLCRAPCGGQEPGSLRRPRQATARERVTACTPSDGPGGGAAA
Sequence of Kappa-type opioid receptor (P34975 whole entry): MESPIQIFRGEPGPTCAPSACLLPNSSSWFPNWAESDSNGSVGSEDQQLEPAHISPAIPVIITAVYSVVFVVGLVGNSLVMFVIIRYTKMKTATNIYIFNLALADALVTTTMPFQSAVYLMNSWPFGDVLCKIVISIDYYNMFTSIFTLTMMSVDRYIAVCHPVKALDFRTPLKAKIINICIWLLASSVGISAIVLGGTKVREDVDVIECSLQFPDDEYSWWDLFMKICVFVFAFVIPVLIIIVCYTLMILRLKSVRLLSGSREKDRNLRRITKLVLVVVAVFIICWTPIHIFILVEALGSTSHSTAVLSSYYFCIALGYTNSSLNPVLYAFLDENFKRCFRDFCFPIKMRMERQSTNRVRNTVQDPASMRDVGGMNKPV
T2 sequence (P33535 whole entry): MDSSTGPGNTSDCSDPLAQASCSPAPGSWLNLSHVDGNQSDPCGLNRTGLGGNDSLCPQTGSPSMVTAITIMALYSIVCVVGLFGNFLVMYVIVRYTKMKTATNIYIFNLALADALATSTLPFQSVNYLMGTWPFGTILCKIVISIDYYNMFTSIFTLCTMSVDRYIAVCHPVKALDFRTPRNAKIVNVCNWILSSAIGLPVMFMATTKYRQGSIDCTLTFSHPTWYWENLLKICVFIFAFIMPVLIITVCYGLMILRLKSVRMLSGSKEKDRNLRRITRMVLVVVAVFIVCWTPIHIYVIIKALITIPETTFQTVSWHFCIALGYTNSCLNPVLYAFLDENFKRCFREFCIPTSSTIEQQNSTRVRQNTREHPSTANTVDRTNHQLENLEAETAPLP

Usually Kd stands for the free concentration of one partner at which half of the binding sites on the other are occupied at equilibrium, for simple one-to-one binding. Higher therefore signals weaker binding. In the case of `CCC1C2C(=O)c3ccc(O)cc3C1(C)CCN2CC1CC1` (stereo unspecified), binding in assay [1] was characterised by a dissociation constant (Kd) of 14 nM.
On to `C=CCN1CCCC(C)(c2cccc(O)c2)C1` (single isomer, unassigned; (-)) [listing 1 of 2 here], for which, in assay [2], the ED50 entry is “inactive”.
On to `C=CCN1CCCC(C)(c2cccc(O)c2)C1` (single isomer, unassigned; (+)), for which the Kd was 100 nM in [3]; 137 nM in [4]; 4000 nM in [6]; 3700 nM in assay [7]; 370 nM in assay [8]. The ED50 in assay [5] is 112 µmol/kg; in assay [9] it was 160.94 µM/kg.
As for `CN1CCCC(C)(c2cccc(O)c2)C1` (stereo in doubt; (-)-7a) [listing 1 of 2 here], the ED50 result in [10] is “inactive”.
As for `CC1(c2cccc(O)c2)CCCN(CCc2ccccc2)C1` (stereo in doubt; (+)-7d), the Kd came to 179 nM in assay [4]; 5 nM in assay [11]; 588 nM in assay [6]; 26300 nM in [7]; 6.2 nM in [8]. The ED50 came out at 13.1 µmol/kg in assay [5] and 11.5 µmol/kg in assay [9] (setting [17]).
Regarding `Br.CN1CCCC(C)(c2cccc(O)c2)C1` (racemic), the AD50 in assay [12] was 18.17 µM/kg. The ED50 in assay [13] stood at 26.9 µmol/kg.
For the molecule `CN1CCCC(C)(c2cccc(O)c2)C1` (stereo in doubt; (+)-7a), the Kd in assay [4] amounted to 714 nM; in [11] it was 132 nM; in assay [6] it was 15900 nM; in assay [7], 19200 nM; in assay [8], 1000 nM. The ED50 in assay [5] is 101 µmol/kg; in [9], 41.36 µM/kg.
As to `CC1(c2cccc(O)c2)CCCN(CC2CC2)C1` (single isomer, unassigned; (-)) [listing 1 of 2 here], in [9] (setting [17]), the ED50 turned out to be 12.2 µmol/kg.
Regarding `CN1CCCC(C)(c2cccc(O)c2)C1` (stereo in doubt; (-)-7a) [listing 2 of 2 here], the equilibrium dissociation constant (Kd) in [3] amounted to 114 nM; in [4] it was 625 nM; in assay [6] it was 30000 nM; in assay [7], 8330 nM; in assay [8] it was 1170 nM. Also, in assay [9] (setting [17]), the ED50 is 25.7 µmol/kg.
Turning to `CC1(c2cccc(O)c2)CCCN(CCc2ccccc2)C1` (single isomer, unassigned; (-)) [listing 1 of 2 here], the Kd in assay [4] is 625 nM; in [11] it was 13 nM; in assay [6] it was 2170 nM; in assay [7], 1390 nM; in assay [8] it was 130 nM. In addition, the ED50 in [9] was determined as 18.38 µM/kg.
Consider `CC1(c2cccc(O)c2)CCCN(CC2CC2)C1` (single isomer, unassigned; (-)) [listing 2 of 2 here], for which, in assay [2], the ED50 entry was “inactive”.
`C=CCN1CC[C@]23c4c5ccc(O)c4O[C@H]2[C@@H](O)C=C[C@H]3[C@H]1C5.Cl` [NALORPHINE HYDROCHLORIDE] displayed an AD50 in assay [12] of 0.71 µM/kg. Besides, in assay [14] (setting [17]), the ED50 came to 1.4 µmol/kg.
For the molecule `C=CCN1CCCC(C)(c2cccc(O)c2)C1` (single isomer, unassigned; (-)) [listing 2 of 2 here], the Kd stood at 370 nM in assay [4]; 24 nM in [11]; 4000 nM in assay [6]; 1720 nM in [7]; 110 nM in [8]. Besides, in assay [9], the ED50 was 14.34 µM/kg.
On to `CC1(c2cccc(O)c2)CCCN(CC2CC2)C1` (racemic), for which the AD50 in assay [12] was 7.5 µM/kg. In [13], this molecule showed an ED50 of 83.5 µmol/kg.
Take `CN1CC[C@]23c4c5ccc(O)c4O[C@H]2[C@@H](O)C=C[C@H]3[C@H]1C5`: in assay [14] (setting [17]), the ED50 came out at 0.81 µmol/kg.
Molecule `C=CCN1CCCC(C)(c2cccc(O)c2)C1` (racemic) returned an AD50 in [12] of 38.83 µM/kg. In addition, in [13], the ED50 is 418 µmol/kg.
The molecule `CCOC(=O)C1(c2ccccc2)CCN(C)CC1` [MEPERIDINE HYDROCHLORIDE] registered an ED50 in assay [13] of 20.2 µmol/kg. Further, in assay [15], the AD50 result is “inactive”.
As to `CC1(c2cccc(O)c2)CCCN(CCc2ccccc2)C1` (single isomer, unassigned; (-)) [listing 2 of 2 here], the ED50 entry in [2] was “inactive”.
On to `C=CCN1CC[C@]23c4c5ccc(O)c4O[C@H]2[C@@H](O)C=C[C@H]3[C@H]1C5` [NALORPHINE], for which the figures for the ED50 in [16] and in assay [14] were 2.04 µmol/kg and 1.4 µM/kg, respectively.
In assay [12], `CC1(c2cccc(O)c2)CCCN(CCc2ccccc2)C1` (racemic) gave an AD50 of 33.94 µM/kg. Moreover, the ED50 in [13] came to 14.1 µmol/kg.
For `CC1(c2cccc(O)c2)CCCN(CC2CC2)C1` (single isomer, unassigned; (+)), the ED50 in [5] was 139 µmol/kg.
